Reference: ChEMBL document CHEMBL3232757, “Structure-activity relationships for withanolides as inducers of the cellular heat-shock response” (J Med Chem, 2014)
Peptide text beside a SMILES is read from it. * marks the point of attachment. Cbz = O=C(OCc1ccccc1)*

Columns and labels:
[1] = Cytotoxicity against human NCI-H929 cells after 3 days by Alamar blue assay; type: functional, cell-based; conditions: NCI-H929, 72 h
[2] = biological target: Heat shock 70 kDa protein 6 (Homo sapiens) (UniProt P17066); assay: Induction of […] (unknown origin)-mediated heat shock response expressed in human 293T cells coexpressing GFP assessed as heat shock index after overnight incubation by luciferase reporter gene assay relative to control; type: cell-based
Heat shock 70 kDa protein 6 (Homo sapiens), sequence (P17066 whole entry, the tested form may be a part): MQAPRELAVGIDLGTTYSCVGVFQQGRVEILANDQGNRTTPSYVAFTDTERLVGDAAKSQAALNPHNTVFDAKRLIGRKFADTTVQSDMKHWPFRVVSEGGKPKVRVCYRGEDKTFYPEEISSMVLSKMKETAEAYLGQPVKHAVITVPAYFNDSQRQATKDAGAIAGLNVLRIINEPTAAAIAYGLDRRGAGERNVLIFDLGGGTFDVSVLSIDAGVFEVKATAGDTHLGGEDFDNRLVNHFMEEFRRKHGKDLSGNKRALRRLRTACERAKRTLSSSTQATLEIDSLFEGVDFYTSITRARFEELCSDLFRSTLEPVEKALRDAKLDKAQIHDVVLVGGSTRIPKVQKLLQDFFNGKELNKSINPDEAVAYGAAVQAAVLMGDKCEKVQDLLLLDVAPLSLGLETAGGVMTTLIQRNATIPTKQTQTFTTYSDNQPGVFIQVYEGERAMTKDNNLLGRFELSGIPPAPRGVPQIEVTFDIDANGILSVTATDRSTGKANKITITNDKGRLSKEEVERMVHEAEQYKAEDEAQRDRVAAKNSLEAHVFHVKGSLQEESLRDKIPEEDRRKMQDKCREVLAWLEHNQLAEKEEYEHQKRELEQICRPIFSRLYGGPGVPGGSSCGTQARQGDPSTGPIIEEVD
Method in brief: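 293T cells transduced with a lentiviral EGFP–firefly luciferase fusion under HSP70B′ promoter elements, enriched by heat shock (42 °C, 1 h) plus FACS, then reverse-sorted to remove constitutive expressers. Cells in DMEM/10% FBS were seeded at 20 000/well and given serial dilutions next day, quadruplicate wells, overnight. Read by Steady-Glo luminescence. Index = [Log2(treated/control)]/concentration (μM) at maximal response.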

[3] = Cytotoxicity against human CHP100 cells assessed as inhibition of cell survival after 24 hrs by MTT assay; type: functional, cell-based; conditions: CHP100, 24 h
[4] = Cytotoxicity against human CHP100 cells assessed as inhibition of cell survival at 4 uM after 24 hrs by MTT assay relative to control; type: functional; conditions: CHP100, 24 h

| SMILES | IC50 [1] [µM] | fold change (FC) [2] | IC50 [3] [µM] | inhibition at 4 µM [4] [%] | Activity [2] |
| --- | --- | --- | --- | --- | --- |
| CC1=C(C)C(=O)O[C@@H]([C@@H](C)[C@H]2CC[C@H]3[C@@H]4C[C@H]5O[C@]56[C@@H](O)C=CC(=O)[C@]6(C)[C@H]4CC[C@]23C)C1 | 0.88 | 0.52 | 0.64 | > 80 |  |
| CC1=C(CO)C(=O)O[C@@H]([C@@H](C)[C@H]2CC[C@H]3[C@@H]4C[C@H]5O[C@]56[C@@H](O)[C@@H](OS(=O)(=O)O)CC(=O)[C@]6(C)[C@H]4CC[C@]23C)C1 | 5.25 | 0 |  |  |  |
| CC1=C(CO)C(=O)O[C@@H]([C@@H](C)[C@H]2CC[C@H]3[C@@H]4C[C@H](O)[C@]5(O)[C@@H](O)C=CC(=O)[C@]5(C)[C@H]4CC[C@]23C)C1 | > 10 | 0 |  |  |  |
| CC1=C(CO)C(=O)O[C@@H]([C@@H](C)[C@H]2C[C@@H](O)[C@H]3[C@@H]4C[C@H]5O[C@]56[C@@H](O)C=CC(=O)[C@]6(C)[C@H]4CC[C@@]32C)C1 | 3.83 | 0 |  |  |  |
| CC1=C(CO)C(=O)O[C@@H]([C@@H](C)[C@H]2CC[C@H]3[C@@H]4C[C@H]5O[C@]56[C@@H](O)[C@@H](n5cnc7c(N)ncnc75)CC(=O)[C@]6(C)[C@H]4CC[C@]23C)C1 | 0.61 | 0 |  |  |  |
| CC(=O)OCC1=C(C)C[C@H]([C@@H](C)[C@H]2CC[C@H]3[C@@H]4C[C@@H](OC(C)=O)[C@@]5(O)CC=CC(=O)[C@]5(C)[C@H]4CC[C@]23C)OC1=O | > 10 | 0 |  |  |  |
| CC1=C(CO)C(=O)O[C@@H]([C@@H](C)[C@H]2CC[C@H]3[C@@H]4C[C@H]5O[C@]56[C@@H](O)[C@H](n5ccc(=O)[nH]c5=O)CC(=O)[C@]6(C)[C@H]4CC[C@]23C)C1 | 0.54 | 0.59 | 0.96 | > 80 |  |
| CC1=C(CO)C(=O)OC([C@@H](C)C2CCC3C4C(CC[C@@]32C)[C@@]2(C)C(=O)C=CC[C@]2(O)[C@H]2O[C@@H]42)C1 (some centres undefined) | > 10 | 0 |  |  |  |
| CC(=O)OCC1=C(C)C[C@H]([C@@H](C)[C@H]2CC[C@H]3[C@@H]4CC=C5C(OC(C)=O)C=CC(=O)[C@]5(C)[C@H]4CC[C@]23C)OC1=O (single isomer, unassigned) | 1.63 | 0.9 | 0.53 | > 80 |  |
| CC1=C(COS(=O)(=O)O)C(=O)O[C@@H]([C@@H](C)[C@H]2CC[C@H]3[C@@H]4C[C@H]5O[C@]56[C@@H](O)C=CC(=O)[C@]6(C)[C@H]4CC[C@]23C)C1 | 3.32 | 0.2 |  |  |  |
| CC(C)C[C@@H](C=O)NC(=O)[C@H](CC(C)C)NC(=O)[C@H](CC(C)C)NC(=O)OCc1ccccc1 [MG-132] (Cbz-Leu-Leu-Leu-aldehyde) | 0.17 | 0.71 |  |  |  |
| CC(=O)O[C@H]1C=CC(=O)[C@]2(C)[C@H]3CC[C@]4(C)[C@@H]([C@H](C)[C@H]5CC(C)=C(C)C(=O)O5)CC[C@H]4[C@@H]3C[C@H]3O[C@]132 | 0.43 | 1.53 | 0.76 | > 80 |  |
| CC(=O)OCC1=C(C)C[C@H]([C@@H](C)[C@H]2CC[C@H]3[C@@H]4C[C@H](OC(C)=O)[C@]5(O)[C@@H](OC(C)=O)C=CC(=O)[C@]5(C)[C@H]4CC[C@]23C)OC1=O | 2.29 | 0.74 |  |  |  |
| CC(=O)OCC1=C(C)C[C@H]([C@@H](C)[C@H]2CC[C@H]3[C@@H]4C[C@H]5O[C@]56[C@@H](OC(C)=O)[C@@H](OS(=O)(=O)O)CC(=O)[C@]6(C)[C@H]4CC[C@]23C)OC1=O | 1.04 | 0.78 | 0.39 | > 80 |  |
| CC1=C(CO)C(=O)O[C@@H]([C@@H](C)[C@H]2CC[C@H]3[C@@H]4C[C@H]5O[C@]56[C@@H](O)[C@@H](N=[N+]=[N-])CC(=O)[C@]6(C)[C@H]4CC[C@]23C)C1 | 1.65 | 0 | 0.81 | > 80 |  |
| CC1=C(CO)C(=O)O[C@@H]([C@@H](C)[C@H]2CC[C@H]3[C@@H]4C[C@H]5O[C@]56[C@@H](O)C=CC(=O)[C@]6(C)[C@H]4C[C@@H](O)[C@]23C)C1 | 4.3 | 0 |  |  |  |
| CC1=C(COS(=O)(=O)O)C(=O)O[C@@H]([C@@H](C)[C@H]2CC[C@H]3[C@@H]4C[C@H]5O[C@]56[C@@H](OS(=O)(=O)O)C=CC(=O)[C@]6(C)[C@H]4CC[C@]23C)C1 | > 10 | 0 |  |  |  |

| SMILES | IC50 [1] [µM] | fold change (FC) [2] | IC50 [3] [µM] | inhibition at 4 µM [4] [%] | Activity [2] |
| --- | --- | --- | --- | --- | --- |
| CC1=C(CO)C(=O)O[C@@H]([C@@H](C)[C@H]2CC[C@H]3[C@@H]4CC=C5C[C@@H](O)C[C@H](O)[C@]5(C)[C@H]4CC[C@]23C)C1 | 4.96 | 0 |  |  |  |
| CC1=C(CO)C(=O)O[C@@H]([C@@H](C)[C@H]2CC[C@H]3[C@@H]4CC=C5[C@@H](O)C=CC(=O)[C@]5(C)[C@H]4CC[C@]23C)C1 | 5.09 | 0 |  |  |  |
| CC(=O)OCC1=C(C)C[C@H]([C@@H](C)[C@H]2CC[C@H]3[C@@H]4C[C@H]5O[C@]56C(=O)C=CC(=O)[C@]6(C)[C@H]4CC[C@]23C)OC1=O | 0.46 | 0.92 | 0.39 | > 80 |  |
| CC(=O)OCC1=C(C)C[C@H]([C@@H](C)[C@H]2CC[C@H]3[C@@H]4C[C@H]5O[C@]56[C@@H](OC(C)=O)C=CC(=O)[C@]6(C)[C@H]4C[C@@H](OC(C)=O)[C@]23C)OC1=O | 0.18 | 3.31 | 0.28 | > 80 | Dose-dependent effect |
| CC1=C(CO)C(=O)O[C@@H]([C@@H](C)[C@H]2CC[C@H]3[C@@H]4C[C@@H](O)[C@@]5(O)CC=CC(=O)[C@]5(C)[C@H]4CC[C@]23C)C1 [JABOROSALACTONE D] | > 10 | 0 |  |  |  |
| CCCCO[C@H]1CC(=O)[C@]2(C)[C@H]3CC[C@]4(C)[C@@H]([C@H](C)[C@H]5CC(C)=C(CO)C(=O)O5)CC[C@H]4[C@@H]3C[C@H]3O[C@]32[C@H]1O | 8.74 | 0 |  |  |  |
| CC(=O)OCC1=C(C)C[C@H]([C@@H](C)[C@H]2C[C@@H](OC(C)=O)[C@H]3[C@@H]4C[C@H]5O[C@]56[C@@H](OC(C)=O)C=CC(=O)[C@]6(C)[C@H]4CC[C@@]32C)OC1=O | 0.24 | 1.65 | 0.31 | > 80 |  |
| CC(=O)OCC1=C(C)C[C@H]([C@@H](C)[C@H]2CC[C@H]3[C@@H]4C[C@H]5O[C@]56[C@@H](O)C=CC(=O)[C@]6(C)[C@H]4CC[C@]23C)OC1=O | 0.25 | 3.81 | 0.23 | > 80 | Dose-dependent effect |
| CC1=C(CO)C(=O)O[C@@H]([C@@H](C)[C@H]2CC[C@H]3[C@@H]4C[C@H]5O[C@]56C(=O)C=CC(=O)[C@]6(C)[C@H]4CC[C@]23C)C1 | 1.16 | 0.79 |  |  |  |
| CC1=C(C)C(=O)O[C@@H]([C@](C)(O)[C@H]2CC[C@H]3[C@@H]4[C@@H]5O[C@@H]5[C@@]5(O)CC=CC(=O)[C@]5(C)[C@H]4CC[C@]23C)C1 [WITHANOLIDE A] | > 10 | 0 |  |  |  |
| CC(=O)O[C@@H]1C=CC(=O)[C@]2(C)[C@H]3CC[C@]4(C)[C@@H]([C@H](C)[C@H]5CC(C)=C(CO)C(=O)O5)CC[C@H]4[C@@H]3C[C@H]3O[C@]132 | 0.25 | 1.64 | 0.83 | > 80 |  |
| CC(=O)OCC1=C(C)C[C@H]([C@@H](C)[C@H]2CC[C@H]3[C@@H]4[C@@H]5O[C@@H]5[C@@]5(O)CC=CC(=O)[C@]5(C)[C@H]4CC[C@]23C)OC1=O | > 10 | 0 |  |  |  |
| CC1=C(CO)C(=O)O[C@@H]([C@@H](C)[C@H]2CC[C@H]3[C@@H]4C[C@H]5O[C@]56[C@H](O)C=CC(=O)[C@]6(C)[C@H]4CC[C@]23C)C1 | 0.28 | 1.68 | 0.93 | > 80 |  |
| CC1=C(CO)C(=O)O[C@@H]([C@@H](C)[C@H]2CC[C@H]3[C@@H]4C[C@H]5O[C@]56[C@@H](O)CCC(=O)[C@]6(C)[C@H]4CC[C@]23C)C1 | > 10 | 0 |  |  |  |
| CC1=C(CO)C(=O)O[C@@H]([C@@H](C)[C@H]2CC[C@H]3[C@@H]4C[C@H]5O[C@]56[C@@H](O)[C@@H](O)CC(=O)[C@]6(C)[C@H]4CC[C@]23C)C1 [VISCOSALACTONE B] | > 10 | 0 |  |  |  |
| CC(=O)O[C@H]1C=CC(=O)[C@]2(C)[C@H]3CC[C@]4(C)[C@@H]([C@H](C)[C@H]5CC(C)=C(CO)C(=O)O5)CC[C@H]4[C@@H]3C[C@H]3O[C@]132 | 0.25 | 1.73 | 0.78 | > 80 |  |
